{"source": "ChEMBL document CHEMBL1765022", "about": "“Synthesis and biological evaluation of tetracyclic thienopyridones as antibacterial and antitumor agents” (Bioorg Med Chem, 2011)", "key": {"Bacillus cereus": {"system": "Bacillus cereus", "assay": "Antimicrobial activity against Bacillus cereus ATCC 11778 by broth dilution method", "type": "functional", "procedure,_shortened": "(§1)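 Twofold serial broth dilution in Mueller Hinton Broth. […] Growth (drug-free), DMSO solvent and organism-free sterility tubes were included. Three replicates per organism, at least three independent experiments.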"}, "Escherichia coli [1]": {"system": "Escherichia coli", "assay": "Antimicrobial activity against Escherichia coli ATCC 8739 by broth dilution method", "type": "functional", "procedure,_shortened": "as §1"}, "Bacillus subtilis": {"system": "Bacillus subtilis", "assay": "Antimicrobial activity against Bacillus subtilis ATCC 6633 by broth dilution method", "type": "functional", "procedure,_shortened": "as §1"}, "Priestia megaterium": {"system": "Priestia megaterium", "assay": "Antimicrobial activity against Bacillus megaterium ATCC 19213 by broth dilution method", "type": "functional", "procedure,_shortened": "as §1"}, "Staphylococcus aureus [2]": {"system": "Staphylococcus aureus", "assay": "Antimicrobial activity against Staphylococcus aureus ATCC 6538 by broth dilution method", "type": "functional", "procedure,_shortened": "as §1"}, "Acinetobacter baumannii [3]": {"system": "Acinetobacter baumannii", "assay": "Antimicrobial activity against Acinetobacter baumannii ATCC 19606 by broth dilution method", "type": "functional", "procedure,_shortened": "as §1"}, "Candida tropicalis": {"system": "Candida tropicalis", "assay": "Antimicrobial activity against Candida tropicalis ATCC 1369 by broth dilution method", "type": "functional", "procedure,_shortened": "(§2)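 Fungi were tested by twofold serial broth dilution in Sabouraud Dextrose Broth. Inoculum was 1x10³ CFU/mL, with 48 h at 30 °C before MIC determination. Growth, DMSO solvent and sterility controls were included. Three replicates per organism, at least three independent experiments.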"}, "Pseudomonas aeruginosa": {"system": "Pseudomonas aeruginosa", "assay": "Antimicrobial activity against Pseudomonas aeruginosa ATCC 9027 by broth dilution method", "type": "functional", "procedure,_shortened": "as §1"}, "A549": {"system": "A549", "assay": "Antitumor activity against human A549 cells after 72 hrs by MTT assay", "type": "functional, cell-based", "conditions": "A549, 72 h", "procedure,_shortened": "(§3)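 Cells were kept at 37 °C in 5% CO₂, in medium with 2 mM glutamine and 10% FBS; HuDe fibroblasts were grown in DMEM. Compounds were freshly dissolved in DMSO (final ≤0.1% v/v; controls received equal solvent) and applied at 0.1–20 µM for 72 h. Viability was read by MTT. IC₅₀ was extrapolated from Hill-fitted dose–response curves, from at least three independent experiments.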"}, "Acinetobacter baumannii [4]": {"system": "Acinetobacter baumannii", "assay": "Antimicrobial activity against quinilone-pencillin-resistant Acinetobacter baumannii clinical isolate by broth dilution method", "type": "functional"}, "Saccharomyces cerevisiae": {"system": "Saccharomyces cerevisiae", "assay": "Antimicrobial activity against Saccharomyces cerevisiae ATCC 9763 by broth dilution method", "type": "functional", "procedure,_shortened": "as §2"}, "NHDF": {"system": "NHDF", "assay": "Antitumor activity against human NHDF cells after 72 hrs by MTT assay", "type": "functional, cell-based", "procedure,_shortened": "as §3"}, "[5]": {"system": "Staphylococcus epidermidis", "assay": "Antimicrobial activity against Staphylococcus epidermidis ATCC 12228 by broth dilution method", "type": "functional", "procedure,_shortened": "as §1"}, "Aspergillus niger": {"system": "Aspergillus niger", "assay": "Antimicrobial activity against Aspergillus niger ATCC 6275 by broth dilution method", "type": "functional", "procedure,_shortened": "as §2"}, "Staphylococcus aureus [6]": {"system": "Staphylococcus aureus", "assay": "Antimicrobial activity against quinilone-pencillin-resistant Staphylococcus aureus isolate SAR 4790 by broth dilution method", "type": "functional", "procedure,_shortened": "(§4)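 Twofold serial broth dilution in Mueller Hinton Broth. […] Drug-free tubes, DMSO-only tubes and organism-free tubes served as growth, solvent and sterility controls. Three replicates per organism, at least three independent experiments.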"}, "[7]": {"assay": "Antimicrobial activity against Bacillus thuringiensis var.kurstaki BGSC 4D1 by broth dilution method", "type": "functional, Bacillus thuringiensis serovar kurstaki", "procedure,_shortened": "as §1"}, "MCF7": {"system": "MCF7", "assay": "Antitumor activity against human MCF7 cells after 72 hrs by MTT assay", "type": "functional, cell-based", "conditions": "MCF7, 72 h", "procedure,_shortened": "as §3"}, "Haemophilus influenzae": {"system": "Haemophilus influenzae", "assay": "Antimicrobial activity against Haemophilus influenzae ATCC 19418 by broth dilution method", "type": "functional", "procedure,_shortened": "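H. influenzae was grown in Haemophilus Test Medium using twofold serial broth dilution. […] Drug-free, DMSO-only and organism-free control tubes were included. Triplicates, with at least three independent experiments.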"}, "[8]": {"system": "Staphylococcus epidermidis", "assay": "Antimicrobial activity against quinilone-pencillin-resistant Staphylococcus epidermidis clinical isolate by broth dilution method", "type": "functional"}, "Staphylococcus aureus [9]": {"system": "Staphylococcus aureus", "assay": "Antimicrobial activity against quinilone-pencillin-resistant Staphylococcus aureus isolate SAR 72 by broth dilution method", "type": "functional", "procedure,_shortened": "as §4"}, "Escherichia coli [10]": {"system": "Escherichia coli", "assay": "Antimicrobial activity against quinilone-pencillin-resistant Escherichia coli clinical isolate by broth dilution method", "type": "functional"}, "[11]": {"assay": "Inhibition of Escherichia coli DNA gyrase assessed as reduction of DNA supercoiling activity using pBR322 DNA substrate after 30 mins by electrophoresis"}, "[12]": {"assay": "Inhibition of Escherichia coli topoisomerase 4 assessed as decatenation of kDNA after 30 mins by electrophoresis", "procedure,_shortened": "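E. coli topoisomerase IV decatenation of kinetoplast DNA was run in 40 mM HEPES-KOH pH 7.6 with 100 mM potassium glutamate, at varying compound amounts. Products were separated by agarose electrophoresis and quantified by gel documentation. IC₅₀ (µg/mL) is the concentration halving decatenation relative to drug-free enzyme control.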"}}, "data": [{"smiles": "Cc1ccc2c(c1)[nH]c1c2sc2c1c(=O)c(C(=O)O)cn2C1CC1", "values": [{"measurement": "MIC", "setting": "Bacillus cereus", "value": 300, "unit": "ng/mL"}, {"measurement": "MIC", "setting": "Escherichia coli [1]", "value": "> 100000", "unit": "ng/mL"}, {"measurement": "MIC", "setting": "Bacillus subtilis", "value": 0.3, "unit": "ng/mL"}, {"measurement": "MIC", "setting": "Priestia megaterium", "value": 7, "unit": "ng/mL"}, {"measurement": "MIC", "setting": "Staphylococcus aureus [2]", "value": 70, "unit": "ng/mL"}, {"measurement": "MIC", "setting": "Acinetobacter baumannii [3]", "value": 700, "unit": "ng/mL"}, {"measurement": "MIC", "setting": "Candida tropicalis", "value": "> 100000", "unit": "ng/mL"}, {"measurement": "MIC", "setting": "Pseudomonas aeruginosa", "value": "> 100000", "unit": "ng/mL"}, {"measurement": "IC50", "setting": "A549", "value": 6900, "unit": "nM"}, {"measurement": "MIC", "setting": "Acinetobacter baumannii [4]", "value": "> 100000", "unit": "ng/mL"}, {"measurement": "MIC", "setting": "Saccharomyces cerevisiae", "value": "> 100000", "unit": "ng/mL"}, {"measurement": "IC50", "setting": "NHDF", "value": "> 10000", "unit": "nM"}, {"measurement": "MIC", "setting": "[5]", "value": 300, "unit": "ng/mL"}, {"measurement": "MIC", "setting": "Aspergillus niger", "value": "> 100000", "unit": "ng/mL"}, {"measurement": "MIC", "setting": "Staphylococcus aureus [6]", "value": "> 100000", "unit": "ng/mL"}, {"measurement": "MIC", "setting": "[7]", "value": 150, "unit": "ng/mL"}, {"measurement": "IC50", "setting": "MCF7", "value": 2800, "unit": "nM"}, {"measurement": "MIC", "setting": "Haemophilus influenzae", "value": 1500, "unit": "ng/mL"}, {"measurement": "MIC", "setting": "[8]", "value": 25000, "unit": "ng/mL"}, {"measurement": "MIC", "setting": "Staphylococcus aureus [9]", "value": 12000, "unit": "ng/mL"}]}, {"smiles": "Clc1ccc(COC(Cn2ccnc2)c2ccc(Cl)cc2Cl)c(Cl)c1", "note": "(stereo not drawn) [MICONAZOLE]", "values": [{"measurement": "MIC", "setting": "Candida tropicalis", "value": 6000, "unit": "ng/mL"}, {"measurement": "MIC", "setting": "Saccharomyces cerevisiae", "value": 12000, "unit": "ng/mL"}, {"measurement": "MIC", "setting": "Aspergillus niger", "value": 3000, "unit": "ng/mL"}]}, {"smiles": "C[C@H]1COc2c(N3CCN(C)CC3)c(F)cc3c(=O)c(C(=O)O)cn1c23.C[C@H]1COc2c(N3CCN(C)CC3)c(F)cc3c(=O)c(C(=O)O)cn1c23.O", "note": "[LEVOFLOXACIN]", "values": [{"measurement": "MIC", "setting": "Bacillus cereus", "value": 150, "unit": "ng/mL"}, {"measurement": "MIC", "setting": "Bacillus subtilis", "value": 30, "unit": "ng/mL"}, {"measurement": "MIC", "setting": "Priestia megaterium", "value": 30, "unit": "ng/mL"}, {"measurement": "MIC", "setting": "Staphylococcus aureus [2]", "value": 70, "unit": "ng/mL"}, {"measurement": "MIC", "setting": "Acinetobacter baumannii [3]", "value": 150, "unit": "ng/mL"}, {"measurement": "MIC", "setting": "Candida tropicalis", "value": "> 100000", "unit": "ng/mL"}, {"measurement": "MIC", "setting": "Pseudomonas aeruginosa", "value": 300, "unit": "ng/mL"}, {"measurement": "MIC", "setting": "Acinetobacter baumannii [4]", "value": "> 100000", "unit": "ng/mL"}, {"measurement": "MIC", "setting": "Saccharomyces cerevisiae", "value": "> 100000", "unit": "ng/mL"}, {"measurement": "MIC", "setting": "[5]", "value": 150, "unit": "ng/mL"}, {"measurement": "MIC", "setting": "Aspergillus niger", "value": "> 100000", "unit": "ng/mL"}, {"measurement": "MIC", "setting": "Staphylococcus aureus [6]", "value": 100000, "unit": "ng/mL"}, {"measurement": "MIC", "setting": "[7]", "value": 70, "unit": "ng/mL"}, {"measurement": "MIC", "setting": "Escherichia coli [10]", "value": 25000, "unit": "ng/mL"}, {"measurement": "MIC", "setting": "Haemophilus influenzae", "value": 150, "unit": "ng/mL"}, {"measurement": "MIC", "setting": "[8]", "value": "> 100000", "unit": "ng/mL"}, {"measurement": "MIC", "setting": "Staphylococcus aureus [9]", "value": 25000, "unit": "ng/mL"}]}, {"smiles": "COc1ccc2c(c1)[nH]c1c2sc2c1c(=O)c(C(=O)O)cn2C1CC1", "values": [{"measurement": "MIC", "setting": "Bacillus cereus", "value": 30, "unit": "ng/mL"}, {"measurement": "MIC", "setting": "Escherichia coli [1]", "value": "> 100000", "unit": "ng/mL"}, {"measurement": "MIC", "setting": "Bacillus subtilis", "value": 0.3, "unit": "ng/mL"}, {"measurement": "IC50", "setting": "[11]", "value": 1100, "unit": "ng/mL"}, {"measurement": "MIC", "setting": "Priestia megaterium", "value": 0.03, "unit": "ng/mL"}, {"measurement": "MIC", "setting": "Staphylococcus aureus [2]", "value": 15, "unit": "ng/mL"}, {"measurement": "MIC", "setting": "Acinetobacter baumannii [3]", "value": 3000, "unit": "ng/mL"}, {"measurement": "MIC", "setting": "Candida tropicalis", "value": "> 100000", "unit": "ng/mL"}, {"measurement": "MIC", "setting": "Pseudomonas aeruginosa", "value": "> 100000", "unit": "ng/mL"}, {"measurement": "IC50", "setting": "A549", "value": 2600, "unit": "nM"}, {"measurement": "IC50", "setting": "[12]", "value": "> 24000", "unit": "ng/mL"}, {"measurement": "MIC", "setting": "Acinetobacter baumannii [4]", "value": "> 100000", "unit": "ng/mL"}, {"measurement": "MIC", "setting": "Saccharomyces cerevisiae", "value": "> 100000", "unit": "ng/mL"}, {"measurement": "IC50", "setting": "NHDF", "value": "> 10000", "unit": "nM"}, {"measurement": "MIC", "setting": "[5]", "value": 150, "unit": "ng/mL"}, {"measurement": "MIC", "setting": "Aspergillus niger", "value": "> 100000", "unit": "ng/mL"}, {"measurement": "MIC", "setting": "Staphylococcus aureus [6]", "value": "> 100000", "unit": "ng/mL"}, {"measurement": "MIC", "setting": "[7]", "value": 7, "unit": "ng/mL"}, {"measurement": "IC50", "setting": "MCF7", "value": 1600, "unit": "nM"}, {"measurement": "MIC", "setting": "Haemophilus influenzae", "value": 150, "unit": "ng/mL"}, {"measurement": "MIC", "setting": "[8]", "value": 6000, "unit": "ng/mL"}, {"measurement": "MIC", "setting": "Staphylococcus aureus [9]", "value": 1500, "unit": "ng/mL"}]}, {"smiles": "Cc1c2ccncc2c(C)c2c1[nH]c1ccccc12", "note": "[ELLIPTECINE]", "values": [{"measurement": "IC50", "setting": "NHDF", "value": "> 10000", "unit": "nM"}]}]}
